Results: ChEMBL document CHEMBL4689842, “EUbOPEN Chemogenomics Library wave 1” (2021)
Where “and” joins values, the source holds several entries; their conditions need not be identical. Equal values may be shown once.

Tested on: U2OS
Test: Multiplex assay against U2OS
Type: toxicity, cell-based
Conditions: human
Procedure, shortened: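 Compound was added to live cells that had been stained at seeding with Hoechst33342, BioTracker Green Microtubule Cytoskeleton Dye, MitoTracker Red and Annexin V Alexa Fluor 680, and imaging followed on a CQ1 microscope at 37°C and 5% CO2. CellPathfinder machine-learning gating divided cells into Hoechst high-intensity objects or normal cells, normal cells into healthy, pyknosed or fragmented nuclei, and pyknosed cells into mitotic or apoptotic. Tubulin, mitochondrial-mass and membrane-permeability phenotypes are per cents of healthy-nucleus cells.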

[1] = 12 h, 1 µM, compound concentration 1 uM, replicate 1
[2] = 12 h, 1 µM, compound concentration 1 uM, replicate 2
[3] = 12 h, 10 µM, compound concentration 10 uM, replicate 1
[4] = 12 h, 10 µM, compound concentration 10 uM, replicate 2
[5] = 24 h, 1 µM, compound concentration 1 uM, replicate 1
[6] = 24 h, 1 µM, compound concentration 1 uM, replicate 2
[7] = 24 h, 10 µM, compound concentration 10 uM, replicate 1
[8] = 24 h, 10 µM, compound concentration 10 uM, replicate 2

CNCc1ccc(-c2cc(-c3nc(-c4ccc(S(=O)(=O)C(C)C)cc4)cnc3N)on2)cc1 [BERZOSERTIB]
Population Apoptotic (%) [1]: 16% and 46%
Population Healthy Nuclei (%) [1]: 6% and 0%
Population Hoechst High Intensity Objects (%) [1]: 31% and 81%
Population Membrane Permeable-Phenotype (%) [1]: 46% and 20%
Population Mitochondria Different-Phenotype (%) [1]: 40% and 20%
Population Mitotic Cells (%) [1]: 83% and 53%
Population Tubulin-Different-Phenotype (%) [1]: 40% and 80%
Total Cell Count [1]: 185 and 523
Population Apoptotic (%) [2]: 10%
Population Fragmented Nuclei (%) [2]: 41% and 95%
Population Healthy Nuclei (%) [2]: 10% and 1%
Population Hoechst High Intensity Objects (%) [2]: 52% and 83%
Population Membrane Permeable-Phenotype (%) [2]: 42% and 55%
Population Mitotic Cells (%) [2]: 89%
Population Normal (%) [2]: 47% and 16%
Population Pyknosed Nuclei (%) [2]: 48%
Population Apoptotic (%) [3]: 17% and 38%
Population Healthy Nuclei (%) [3]: 4% and 0%
Population Hoechst High Intensity Objects (%) [3]: 49% and 82%
Population Membrane Permeable-Phenotype (%) [3]: 58% and 75%
Population Mitochondria Different-Phenotype (%) [3]: 25% and 0%
Population Mitotic Cells (%) [3]: 82% and 61%
Population Normal (%) [3]: 50% and 17%
Population Tubulin-Different-Phenotype (%) [3]: 41% and 50%
Population Apoptotic (%) [4]: 11%
Population Fragmented Nuclei (%) [4]: 39% and 97%
Population Healthy Nuclei (%) [4]: 9% and 1%
Population Hoechst High Intensity Objects (%) [4]: 45%
Population Membrane Permeable-Phenotype (%) [4]: 31% and 62%
Population Mitochondria Different-Phenotype (%) [4]: 5% and 12%
Population Mitotic Cells (%) [4]: 88%
Population Normal (%) [4]: 54%
Population Apoptotic (%) [5]: 50%
Population Healthy Nuclei (%) [5]: 0% and 11%
Population Hoechst High Intensity Objects (%) [5]: 81% and 50%
Population Membrane Permeable-Phenotype (%) [5]: 50% and 61%
Population Mitotic Cells (%) [5]: 50%
Population Normal (%) [5]: 18% and 49%
Population Tubulin-Different-Phenotype (%) [5]: 50% and 61%
Total Cell Count [5]: 432 and 192
Population Apoptotic (%) [6]: 28%
Population Fragmented Nuclei (%) [6]: 37% and 97%
Population Hoechst High Intensity Objects (%) [6]: 56% and 82%
Population Membrane Permeable-Phenotype (%) [6]: 38% and 44%
Population Mitochondria Different-Phenotype (%) [6]: 33% and 11%
Population Mitotic Cells (%) [6]: 71%
Population Normal (%) [6]: 43% and 17%
Population Pyknosed Nuclei (%) [6]: 41%
Population Tubulin-Different-Phenotype (%) [6]: 47% and 55%
Total Cell Count [6]: 92 and 244
Population Apoptotic (%) [7]: 33% and 22%
Population Fragmented Nuclei (%) [7]: 19%
Population Healthy Nuclei (%) [7]: 10%
Population Hoechst High Intensity Objects (%) [7]: 59%
Population Membrane Permeable-Phenotype (%) [7]: 61%
Population Mitotic Cells (%) [7]: 66% and 77%
Population Normal (%) [7]: 40%
Population Pyknosed Nuclei (%) [7]: 70%
Population Tubulin-Different-Phenotype (%) [7]: 75%
Population Apoptotic (%) [8]: 14% and 40%
Population Fragmented Nuclei (%) [8]: 38% and 98%
Population Healthy Nuclei (%) [8]: 15% and 0%
Population Hoechst High Intensity Objects (%) [8]: 51% and 82%
Population Mitochondria Different-Phenotype (%) [8]: 21% and 16%
Population Mitotic Cells (%) [8]: 85% and 60%
Population Normal (%) [8]: 48% and 17%
Population Tubulin-Different-Phenotype (%) [8]: 36% and 66%
